Data: ChEMBL document CHEMBL1140274, “Synthesis of (1,4)-naphthoquinono-[3,2-c]-1H-pyrazoles and their (1,4)-naphthohydroquinone derivatives as antifungal, antibacterial, and anticancer agents” (2005)
In brackets after ≈: the same amount, converted by molar mass.

Legend:
Candida albicans = assay: In-vitro minimum inhibitory concentration against the growth of Candida albicans; format: functional
Method in brief: (§1)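 Broth microdilution following NCCLS, run in 96-well plates with RPMI 1640 medium buffered with MOPS. The MIC was the endpoint against each fungal isolate.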

Aspergillus fumigatus = assay: In-vitro minimum inhibitory concentration against the growth of Aspergillus fumigatus; format: functional; method in brief: as §1
Cryptococcus neoformans = assay: In-vitro minimum inhibitory concentration against the growth of Cryptococcus neoformans; format: functional; method in brief: as §1
Trichophyton benhamiae = assay: In-vitro minimum inhibitory concentration against the growth of Trichophyton mentagrophytes; format: functional, Trichophyton mentagraphytes; method in brief: as §1
Sporothrix schenckii = assay: In-vitro minimum inhibitory concentration against the growth of Sporothrix schenckii; format: functional; method in brief: as §1
Pseudomonas aeruginosa = assay: In-vitro minimum inhibitory concentration against the growth of Pseudomonas aeruginosa; format: functional
Method in brief: (§2)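 Broth microdilution following NCCLS against each bacterial strain, with the MIC taken as the endpoint.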

Klebsiella pneumoniae = assay: In-vitro minimum inhibitory concentration against the growth of Klebsiella pneumoniae; format: functional; method in brief: as §2
Candida parapsilosis = assay: In-vitro minimum inhibitory concentration against the growth of Candida parapsilosis (ATCC 22019); format: functional; settings: Lodderomyces parapsilosis; method in brief: as §1
Escherichia coli = assay: In-vitro minimum inhibitory concentration against the growth of Escherichia coli; format: functional; method in brief: as §2
Enterococcus faecalis = assay: In-vitro minimum inhibitory concentration against the growth of Streptococcus faecalis; format: functional; method in brief: as §2
Staphylococcus aureus = assay: In-vitro minimum inhibitory concentration against the growth of Staphylococcus aureus; format: functional; method in brief: as §2
Rattus norvegicus [1] = assay: Anticancer activity against Walker 256 carcinosarcoma in rats at a dose of 50 mg/kg [Inactive]; format: functional
Rattus norvegicus [2] = assay: Anticancer activity against Walker 256 carcinosarcoma in rats at a dose of 10 mg/kg [Active]; format: functional

Molecule: Clc1ccc(COC(Cn2ccnc2)c2ccc(Cl)cc2Cl)c(Cl)c1 (stereo not given) [MICONAZOLE]
- MIC (Candida albicans): 25 µg/mL (≈ 60.1 µM)
- MIC (Aspergillus fumigatus): 12.5 µg/mL (≈ 30 µM)
- MIC (Cryptococcus neoformans): 12.5 µg/mL (≈ 30 µM)
- MIC (Trichophyton benhamiae): < 0.78 µg/mL

Molecule: CCCCNC(=O)c1[nH]nc2c1C(=O)c1ccccc1C2=O
- MIC (Sporothrix schenckii): > 50 µg/mL
- MIC (Candida albicans): > 50 µg/mL
- MIC (Pseudomonas aeruginosa): > 50 µg/mL
- MIC (Aspergillus fumigatus): > 50 µg/mL
- MIC (Klebsiella pneumoniae): > 50 µg/mL
- MIC (Candida parapsilosis): > 50 µg/mL
- MIC (Escherichia coli): > 50 µg/mL
- MIC (Enterococcus faecalis): > 50 µg/mL
- MIC (Cryptococcus neoformans): > 50 µg/mL
- MIC (Staphylococcus aureus): > 50 µg/mL
- MIC (Trichophyton benhamiae): > 50 µg/mL

Molecule: O=C1c2ccccc2C(=O)c2[nH]ncc21
- T/C (Rattus norvegicus [1]): 115%

Molecule: NC[C@H]1O[C@H](O[C@H]2[C@H](O)[C@@H](O[C@H]3O[C@H](CO)[C@@H](O)[C@H](N)[C@H]3O)[C@H](N)C[C@@H]2N)[C@H](O)[C@@H](O)[C@@H]1O [KANAMYCIN]
- MIC (Pseudomonas aeruginosa): > 128 µg/mL
- MIC (Klebsiella pneumoniae): 32 µg/mL (≈ 66 µM)
- MIC (Escherichia coli): 16 µg/mL (≈ 33 µM)
- MIC (Staphylococcus aureus): 2 µg/mL (≈ 4.13 µM)

Molecule: O=C1C=CC(=O)c2c(O)ccc(O)c21 [NAPHTHAZALIN]
- T/C (Rattus norvegicus [2]): 37%

Molecule: CCOC(=O)c1[nH]nc2c1C(=O)c1ccccc1C2=O
- MIC (Sporothrix schenckii): > 50 µg/mL
- MIC (Candida albicans): > 50 µg/mL
- MIC (Pseudomonas aeruginosa): > 50 µg/mL
- MIC (Aspergillus fumigatus): > 50 µg/mL
- MIC (Klebsiella pneumoniae): 12.5 µg/mL (≈ 46.3 µM)
- MIC (Candida parapsilosis): > 50 µg/mL
- MIC (Escherichia coli): 25 µg/mL (≈ 92.5 µM)
- MIC (Enterococcus faecalis): 12.5 µg/mL (≈ 46.3 µM)
- MIC (Cryptococcus neoformans): > 50 µg/mL
- MIC (Staphylococcus aureus): 25 µg/mL (≈ 92.5 µM)
- MIC (Trichophyton benhamiae): > 50 µg/mL

Molecule: GENTAMICIN
- MIC (Pseudomonas aeruginosa): 0.78 µg/mL
- MIC (Klebsiella pneumoniae): 0.39 µg/mL
- MIC (Staphylococcus aureus): 0.78 µg/mL

Molecule: OC(Cn1cncn1)(Cn1cncn1)c1ccc(F)cc1F [FLUCONAZOLE]
- MIC (Sporothrix schenckii): 2 µg/mL (≈ 6.53 µM)
- MIC (Candida albicans): 1 µg/mL (≈ 3.27 µM)
- MIC (Aspergillus fumigatus): 2 µg/mL (≈ 6.53 µM)
- MIC (Candida parapsilosis): 2 µg/mL (≈ 6.53 µM)
- MIC (Cryptococcus neoformans): 1 µg/mL (≈ 3.27 µM)
- MIC (Trichophyton benhamiae): 0.5 µg/mL (≈ 1.63 µM)

Molecule: C=CCNC(=O)c1[nH]nc2c1C(=O)c1ccccc1C2=O
- MIC (Sporothrix schenckii): > 50 µg/mL
- MIC (Candida albicans): > 50 µg/mL
- MIC (Pseudomonas aeruginosa): > 50 µg/mL
- MIC (Aspergillus fumigatus): > 50 µg/mL
- MIC (Klebsiella pneumoniae): 12.5 µg/mL (≈ 44.4 µM)
- MIC (Candida parapsilosis): > 50 µg/mL
- MIC (Escherichia coli): 12.5 µg/mL (≈ 44.4 µM)
- MIC (Enterococcus faecalis): > 50 µg/mL
- MIC (Cryptococcus neoformans): > 50 µg/mL
- MIC (Staphylococcus aureus): > 50 µg/mL
- MIC (Trichophyton benhamiae): > 50 µg/mL

Molecule: O=C(NNc1ccc([N+](=O)[O-])cc1[N+](=O)[O-])c1[nH]nc2c(O)c3ccccc3c(O)c12
- MIC (Sporothrix schenckii): > 50 µg/mL
- MIC (Candida albicans): 25 µg/mL (≈ 58.9 µM)
- MIC (Pseudomonas aeruginosa): > 50 µg/mL
- MIC (Aspergillus fumigatus): > 50 µg/mL
- MIC (Klebsiella pneumoniae): > 50 µg/mL
- MIC (Candida parapsilosis): > 50 µg/mL
- MIC (Escherichia coli): > 50 µg/mL
- MIC (Enterococcus faecalis): > 50 µg/mL
- MIC (Cryptococcus neoformans): > 50 µg/mL
- MIC (Staphylococcus aureus): > 50 µg/mL
- MIC (Trichophyton benhamiae): > 50 µg/mL

Molecule: C[C@@H]1[C@H](O)[C@@H](C)/C=C/C=C/C=C/C=C/C=C/C=C/C=C/[C@H](O[C@@H]2O[C@H](C)[C@@H](O)[C@H](N)[C@@H]2O)C[C@@H]2O[C@](O)(C[C@@H](O)C[C@@H](O)[C@H](O)CC[C@@H](O)C[C@@H](O)CC(=O)O[C@H]1C)C[C@H](O)[C@H]2C(=O)O [AMPHOTERICIN B]
- MIC (Candida albicans): 0.39 µg/mL (≈ 0.422 µM)
- MIC (Cryptococcus neoformans): 0.78 µg/mL (≈ 0.844 µM)
- MIC (Trichophyton benhamiae): 1.56 µg/mL (≈ 1.69 µM)

Molecule: CCOC(=O)c1[nH]nc2c(O)c3ccccc3c(O)c12
- MIC (Sporothrix schenckii): 50 µg/mL (≈ 184 µM)
- MIC (Candida albicans): 6.25 µg/mL (≈ 23 µM)
- MIC (Pseudomonas aeruginosa): > 50 µg/mL
- MIC (Aspergillus fumigatus): 25 µg/mL (≈ 91.8 µM)
- MIC (Klebsiella pneumoniae): 6.25 µg/mL (≈ 23 µM)
- MIC (Candida parapsilosis): 12.5 µg/mL (≈ 45.9 µM)
- MIC (Escherichia coli): 6.25 µg/mL (≈ 23 µM)
- MIC (Enterococcus faecalis): 25 µg/mL (≈ 91.8 µM)
- MIC (Cryptococcus neoformans): 6.25 µg/mL (≈ 23 µM)
- MIC (Staphylococcus aureus): 25 µg/mL (≈ 91.8 µM)
- MIC (Trichophyton benhamiae): 25 µg/mL (≈ 91.8 µM)

Molecule: NNC(=O)c1[nH]nc2c(O)c3ccccc3c(O)c12
- MIC (Sporothrix schenckii): > 50 µg/mL
- MIC (Candida albicans): 25 µg/mL (≈ 96.8 µM)
- MIC (Pseudomonas aeruginosa): > 50 µg/mL
- MIC (Aspergillus fumigatus): > 50 µg/mL
- MIC (Klebsiella pneumoniae): > 50 µg/mL
- MIC (Candida parapsilosis): > 50 µg/mL
- MIC (Escherichia coli): > 50 µg/mL
- MIC (Enterococcus faecalis): > 50 µg/mL
- MIC (Cryptococcus neoformans): 25 µg/mL (≈ 96.8 µM)
- MIC (Staphylococcus aureus): > 50 µg/mL
- MIC (Trichophyton benhamiae): > 50 µg/mL

Molecule: NNC(=O)c1[nH]nc2c1C(=O)c1ccccc1C2=O
- MIC (Sporothrix schenckii): > 50 µg/mL
- MIC (Candida albicans): > 50 µg/mL
- MIC (Pseudomonas aeruginosa): > 50 µg/mL
- MIC (Aspergillus fumigatus): > 50 µg/mL
- MIC (Klebsiella pneumoniae): > 50 µg/mL
- MIC (Candida parapsilosis): > 50 µg/mL
- MIC (Escherichia coli): > 50 µg/mL
- MIC (Enterococcus faecalis): > 50 µg/mL
- MIC (Cryptococcus neoformans): > 50 µg/mL
- MIC (Staphylococcus aureus): > 50 µg/mL
- MIC (Trichophyton benhamiae): > 50 µg/mL

Molecule: O=C1c2ccccc2C(=O)c2c1n[nH]c2C(=O)NCCO
- MIC (Sporothrix schenckii): > 50 µg/mL
- MIC (Candida albicans): > 50 µg/mL
- MIC (Pseudomonas aeruginosa): > 50 µg/mL
- MIC (Aspergillus fumigatus): > 50 µg/mL
- MIC (Klebsiella pneumoniae): 25 µg/mL (≈ 87.6 µM)
- MIC (Candida parapsilosis): > 50 µg/mL
- MIC (Escherichia coli): 25 µg/mL (≈ 87.6 µM)
- MIC (Enterococcus faecalis): > 50 µg/mL
- MIC (Cryptococcus neoformans): > 50 µg/mL
- MIC (Staphylococcus aureus): > 50 µg/mL
- MIC (Trichophyton benhamiae): > 50 µg/mL

Molecule: CNC(=O)c1[nH]nc2c1C(=O)c1ccccc1C2=O
- MIC (Sporothrix schenckii): > 50 µg/mL
- MIC (Candida albicans): > 50 µg/mL
- MIC (Pseudomonas aeruginosa): > 50 µg/mL
- MIC (Aspergillus fumigatus): > 50 µg/mL
- MIC (Klebsiella pneumoniae): 25 µg/mL (≈ 97.9 µM)
- MIC (Candida parapsilosis): 50 µg/mL (≈ 196 µM)
- MIC (Escherichia coli): > 50 µg/mL
- MIC (Enterococcus faecalis): > 50 µg/mL
- MIC (Cryptococcus neoformans): > 50 µg/mL
- MIC (Staphylococcus aureus): > 50 µg/mL
- MIC (Trichophyton benhamiae): > 50 µg/mL

Molecule: NYSTATIN
- MIC (Sporothrix schenckii): 13.2 µg/mL
- MIC (Candida albicans): 7.8 µg/mL
- MIC (Cryptococcus neoformans): 3.5 µg/mL

Molecule: O=C1c2ccccc2C(=O)c2c1n[nH]c2C(=O)NNc1ccccc1
- MIC (Sporothrix schenckii): > 50 µg/mL
- MIC (Candida albicans): > 50 µg/mL
- MIC (Pseudomonas aeruginosa): > 50 µg/mL
- MIC (Aspergillus fumigatus): > 50 µg/mL
- MIC (Klebsiella pneumoniae): 12.5 µg/mL (≈ 37.6 µM)
- MIC (Candida parapsilosis): > 50 µg/mL
- MIC (Escherichia coli): > 50 µg/mL
- MIC (Enterococcus faecalis): 25 µg/mL (≈ 75.2 µM)
- MIC (Cryptococcus neoformans): > 50 µg/mL
- MIC (Staphylococcus aureus): > 50 µg/mL
- MIC (Trichophyton benhamiae): > 50 µg/mL
